Source: PubChem BioAssay
SENP6 block – SENP6 protease inhibitors, primary screen, biochemical, luminescence, uHTS; Sentrin-specific protease 6 (Homo sapiens), Q9GZR1; inhibition, % at 10 µM; Recombinant SENP6 catalytic domain, aminoluciferin luminescence; actives 1.8% (n = 330,000);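 active means inhibition above about 50% at the single tested dose, limit read from the data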;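 further: plate controls were DMSO wells with enzyme for no effect and DMSO wells lacking enzyme for full effect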
SENP8 block-1 – human SENP8 protease inhibitors, primary screen, biochemical, fluorescence, Nedd8 protein substrate, uHTS; actives 0.64% (n = 360,000); inhibition, % at 20 µM; recombinant SENP8; in the data active means inhibition mostly above about 40%, no sharp cut-off; inactive means mostly below about 27%
Target sequence (Q96LD8 whole entry, looked up): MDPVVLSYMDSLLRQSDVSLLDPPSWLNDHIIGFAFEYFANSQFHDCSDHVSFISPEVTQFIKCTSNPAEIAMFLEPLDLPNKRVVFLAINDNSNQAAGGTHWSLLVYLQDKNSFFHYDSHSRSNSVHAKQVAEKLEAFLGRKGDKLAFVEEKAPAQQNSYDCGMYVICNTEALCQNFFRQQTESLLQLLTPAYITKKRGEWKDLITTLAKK
SENP8 block-2 – SENP8 protease inhibitors, primary screen, biochemical, luminescence; Sentrin-specific protease 8 (Homo sapiens), Q96LD8; inhibition, % at 10 µM; purified SENP8, Z-RLRGG-aminoluciferin cleavage; actives 1.2% (n = 330,000); in the data active means inhibition above about 50%
SENP1 inh – human SENP1 catalytic domain inhibitors, primary screen, biochemical, FRET, uHTS; Sentrin-specific protease 1 (Homo sapiens), Q9P0U3; recombinant SENP1 catalytic domain, CyPet-SUMO1-YPet FRET cleavage; inhibition, % at 10 µM; actives 0.21% (n = 360,000); AID 624204, 2012;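 active means inhibition at least 30% at 10 µM, raw YFP signal under a set limit, fluorescence ratio 0.5 to 1.5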;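 further: 0% = enzyme with DMSO and 100% = no enzyme wells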
Target sequence (Q9P0U3 419-644 limits assumed): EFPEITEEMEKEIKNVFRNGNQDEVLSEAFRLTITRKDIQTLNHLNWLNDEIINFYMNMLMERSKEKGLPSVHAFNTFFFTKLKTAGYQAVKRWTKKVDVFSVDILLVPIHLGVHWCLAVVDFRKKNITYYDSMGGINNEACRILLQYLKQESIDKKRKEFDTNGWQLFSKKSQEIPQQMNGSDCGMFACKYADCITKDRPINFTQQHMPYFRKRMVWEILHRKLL
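material = recombinant human SENP1 catalytic domain, His6-tagged | quantity = 20 pM enzyme | reagent = 25 nM SUMO1 FRET substrate | compound dosing = 10 µM single point, 0.5% DMSO | timing = 50 min enzyme reaction, room temperature, light-protected | detection = FRET, CFP and YFP emission | control set = no-enzyme low, enzyme-DMSO high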
SENP7 block – SENP7 protease inhibitors, primary screen, biochemical, luminescence, uHTS | Sentrin-specific protease 7 (Homo sapiens), Q9BQF6 | recombinant SENP7, Z-RLRGG-aminoluciferin luminescence, 40 min | inhibition, % at 5 µM | actives 1.5% (n = 330,000);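 active means inhibition above about 50% at the single test dose, limit read from the data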;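 further: plate controls were DMSO with enzyme for no effect and no enzyme buffer wells for full effect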
SENP8 conf-1 – SENP8 protease inhibitors, retest, confirmation, biochemical, luminescence, single concentration | shares compounds with SENP7 block | Recombinant SENP8, Z-RLRGG-aminoluciferin luminescence, 60 min | inhibition, % at 12.5 µM | actives 40% (n = 6,200);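 active means mean inhibition across replicates above about 50%, limit read from the data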
SENP6 confirm – SENP6 protease inhibitors, confirmation, biochemical, luminescence, single concentration; recombinant SENP6, Z-RLRGG-aminoluciferin luminescence; actives 58% (n = 6,200); inhibition, % at 12.5 µM; shares compounds with SENP7 block
SENP7 conf – SENP7 protease inhibitors, retest, confirmation, biochemical, luminescence, single concentration; inhibition, % at 12.5 µM; actives 69% (n = 6,200); recombinant SENP7, Z-RLRGG-aminoluciferin luminescence, 40 min; shares compounds with SENP7 block
Casp3 SENP sel – caspase-3 protease inhibitors, confirmation, selectivity assay for SENP inhibitor project, biochemical, single concentration | shares compounds with SENP7 block | purified caspase-3, Z-DEVD-aminoluciferin luminescence, 60 min | inhibition, % at 12.5 µM | actives 60% (n = 6,200);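 active means mean inhibition above about 50%, limit read from the data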;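 further: plate controls were enzyme with DMSO for no effect and wells without caspase-3 for full effect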
SENP luc ctr – interferes with luciferase luminescence in SENP counter-screen | shares compounds with SENP7 block | AID 488919 | Pre-incubated SENP8/Z-RLRGG-aminoluciferin, luciferase luminescence interference | inhibition, % at 12.5 µM | actives 39% (n = 6,200);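 active means mean inhibition above about 50% when retested at one dose, limit read from the data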;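 further: plate controls were DMSO wells with completed reaction for no effect and substrate without enzyme for full effect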
SENP8 conf-2 – human SENP8 protease inhibitors, confirmation, biochemical, Nedd8 protein substrate, single concentration; shares compounds with SENP8 block-1; purified SENP8, Nedd8-AMC/pro-Nedd8 cleavage fluorescence, 30 min; actives 15% (n = 1,400); inhibition, % at 25 µM; AID 624319, 2012; in the data active means inhibition mostly above about 39%, no sharp cut-off; inactive means mostly below about 34%
SENP1 inh conf – human SENP1 catalytic domain inhibitors, confirmation, biochemical, FRET endpoint, single concentration; actives 34% (n = 520); shares compounds with SENP1 inh; inhibition, % at 10 µM; recombinant SENP1, CyPet-SUMO1-YPet FRET cleavage; in the data active means inhibition mostly above about 35%, no sharp cut-off; inactive means mostly below about 32%;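 further: 0% = enzyme with DMSO and 100% = no enzyme control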
SENP1 kinetic – human SENP1 catalytic domain inhibitors, confirmation, biochemical, kinetic FRET, single concentration; inhibition, % at 10 µM; shares compounds with SENP1 inh; recombinant SENP1, CyPet-SUMO1-YPet FRET kinetic cleavage; AID 651690, 2012; actives 26% (n = 520); in the data active means inhibition mostly above about 32%, no sharp cut-off; inactive means mostly below about 29%;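 further: 0% = DMSO with enzyme and 100% = no enzyme substrate only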
An asterisk follows results filed as active; / = no result given; ! = a repeat was not active. Only some compounds are listed: those with a hit (about 2.5% of all), similar ones and a draw of the others.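 How the source made its calls, unless noted: active means mean inhibition above about 50% in the one-dose retest (limit read from the data); inactive means the rest.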

SMILES	SENP6 block	SENP8 block-1	SENP8 block-2	SENP1 inh	SENP7 block	SENP8 conf-2	others
O=[N+]([O-])c1cc([N+](=O)[O-])c2nonc2c1Nc1ccc(O)cc1	58*	79*	-1	-14	18	22	SENP8 conf-1=-4;SENP6 confirm=2;SENP7 conf=-5;Casp3 SENP sel=4;SENP luc ctr=21
CC1CCN(c2cc(N3CCOCC3)c([N+](=O)[O-])cc2F)CC1	-24	41*	0	10	1	23
O=[N+]([O-])c1ccc(NN=Cc2ccccc2O)nc1	/	-198	/	-33	/	/
Cc1nn(-c2ccccc2)c(Cl)c1/C=N/Nc1nc2ccccc2n1C	43	5	54*	33*	65*	/	SENP8 conf-1=-8;SENP6 confirm=49;SENP7 conf=93*;Casp3 SENP sel=68*;SENP luc ctr=36;SENP1 inh conf=6;SENP1 kinetic=2
CCC(C)NC(=O)CN(c1cc(Cl)cc(Cl)c1)S(C)(=O)=O (centres undefined)	4	7	-10	-3	-9	/
O=C(O)c1cc(Cl)c(Cl)cc1C(=O)Nc1cccc2cccnc12	44	61*	11	1	69*	9	SENP8 conf-1=-24;SENP6 confirm=-14;SENP7 conf=-3;Casp3 SENP sel=-6;SENP luc ctr=-6
N#C/C(=C1/C(=O)Nc2ccc(Br)cc21)c1ccccn1	-20	29	6	2	3	/
Nc1nn(-c2ccccc2)c2ccc([N+](=O)[O-])cc12	72*	29	54*	32*	75*	/	SENP8 conf-1=75*;SENP6 confirm=72*;SENP7 conf=91*;Casp3 SENP sel=85*;SENP luc ctr=73*;SENP1 inh conf=32;SENP1 kinetic=8
O=C(CCc1ccccc1)NNc1cc(N2CCCCC2)nc(N2CCCCC2)n1	35	47*	4	-25	58*	51*	SENP8 conf-1=0;SENP6 confirm=16;SENP7 conf=-2;Casp3 SENP sel=-4;SENP luc ctr=-4
CC(C)S(=O)(=O)c1ccc(C(=O)Nc2ccc(F)cc2F)cn1	13	11	-5	5	2	/
O=C(NCCCN1CCCCCC1)C1CC(=O)N(CCc2ccccc2)C1 (centres undefined)	0	56*	3	-5	2	9
COc1ccc(C(=O)/C=C/c2ccc(C)cc2)c(OC(=O)c2ccc([N+](=O)[O-])cc2)c1	27	43*	10	2	-12	-1
Cc1ccc(C(=O)Nc2nccs2)cc1	-8	-258	20	-2	41	/
Cc1ccc(NC(=O)COC(=O)c2c(C)nn(-c3ccccc3)c2C)cc1	4	2	-4	-3	5	/
